In the library only some 0.96% were active in any assay of this set; here they are far more common.
CIT2 TOR yeast: modulators of CIT2-GFP expression in yeast, primary screen, S. cerevisiae, GFP fusion, multiplex flow cytometry, MLPCN library; S. cerevisiae CIT2-GFP strain, 3 h; 100 means same as DMSO wells; GFP response vs DMSO, % at 10 µM; 0.065% of 320,000 active; AID 2029, 2009;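 active means GFP response relative to DMSO above a set limit, near the screen mean plus 3 SD, cut at about 150% in these data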;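 further: ratio of well median GFP fluorescence to mean of DMSO wells on the plate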
LAP4-GFP MLPCN: modulators of LAP4-GFP expression in yeast, primary screen, S. cerevisiae, multiplex flow cytometry, MLPCN library; 3 h; median GFP as percent of DMSO wells; GFP response vs DMSO, % at 10 µM; 0.34% of 320,000 active;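 active means GFP response vs DMSO above a set limit, about the screen mean plus 3 SD, cut at about 150% in these data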
T cell modulator: modulators of CD8 T cell-vesicle binding, primary screen, mouse 2C CD8+ T cells, flow cytometry | response (vesicle binding), % at 7 µM | 0.068% of 330,000 active | 2C CD8+ T cell-vesicle binding; stronger effect = lower value;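 active means response, share of CD8 T cells binding vesicles, and their 90th percentile fluorescence all below set limits, cut at about 80% in these data, passing the limit was not always enough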;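 further: values below 100% mean blocked vesicle binding to the CD8+ T cells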
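material = purified 2C TCR transgenic mouse naive CD8+ T cells | controls = Unloaded micro-vesicles (low), QL9 vesicles with 0.7% DMSO (high) | detection = cytometric PE anti-B7-1 and Alexa647 anti-CD8 signals after 1% paraformaldehyde fixation | incubation = binding step 1.5 h, 37 °C, antibody labelling 20 min, ice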
MEP2 TOR yeast: modulators of MEP2-GFP levels in yeast, primary screen, S. cerevisiae, multiplex flow cytometry, MLPCN library; 0.51% of 330,000 active; GFP response vs DMSO, % at 10 µM; S. cerevisiae MEP2-GFP strain, 3 h; 100% = DMSO control level; AID 2016, 2009;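 active means GFP response versus DMSO above a set limit, roughly screen mean plus 3 SD, cut at about 180% in these data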;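 further: median GFP fluorescence of the barcode-gated MEP2-GFP cells per well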
RPL19A TOR yeast: RPL19A-GFP expression modulators in yeast, primary screen, cell-based, S. cerevisiae, multiplex flow cytometry, MLPCN; AID 2025, 2009; percent response vs DMSO, % at 10 µM; S. cerevisiae RPL19A-GFP strain, 3 h; stronger effect = lower value; 0.3% of 330,000 active;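 active means percent response vs DMSO below 50%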;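 further: median channel GFP fluorescence of the barcoded RPL19A-GFP strain; ratio of sample median GFP to plate DMSO average so 100% = DMSO; lower means less RPL19A-GFP as with rapamycin TOR inhibition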
AGP1-GFP MLPCN: modulators of AGP1-GFP expression in yeast TOR pathway, primary screen, cell-based, multiplex flow cytometry, S. cerevisiae, MLPCN library. 0.02% of 320,000 active. 3 h; GFP as percent of DMSO wells. GFP response vs DMSO, % at 10 µM;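 active means GFP response relative to DMSO above a set limit, near screen average plus 3 SD, cut at about 150% in these data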;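 further: median GFP channel fluorescence of the gated AGP1 strain per well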
LAP4 cherry2: LAP4-GFP expression modulators in yeast, confirmation, cell-based, second cherry pick, flow cytometry. S. cerevisiae LAP4-GFP strain, 3 h. GFP response vs DMSO, % at 10 µM. 20% of 590 active. shares compounds with LAP4-GFP MLPCN;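 active means GFP signal as percent of the solvent control above about 150%, meaning raised reporter expression, limit read from the data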;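 further: ratio of well median GFP fluorescence to plate DMSO mean so 100% = DMSO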
MEP2 cherry2: modulators of MEP2-GFP levels in yeast, confirmation, S. cerevisiae, flow cytometry GFP, second cherry picks; GFP response vs DMSO, % at 10 µM; S. cerevisiae MEP2-GFP strain, 3 h; shares compounds with LAP4-GFP MLPCN; 10% of 590 active;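 active means GFP signal above 150% of the solvent control wells, that is a rise of more than half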;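 further: median channel GFP fluorescence of all gated yeast cells per well; ratio of median GFP to plate DMSO average so 100% = DMSO level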
RPL19A-GFP pick2: RPL19A-GFP modulators in TOR pathway yeast, confirmation, cell-based, S. cerevisiae, flow cytometry, second cherry pick. shares compounds with LAP4-GFP MLPCN. S. cerevisiae RPL19A-GFP strain, 3 h; stronger effect = lower value; 100% means same as DMSO wells. GFP response vs DMSO, % at 10 µM. 3% of 590 active;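 active means under 65% GFP response relative to DMSO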;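 further: median GFP channel fluorescence per well over the all cells gate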
CIT2 GFP CP2: modulators of CIT2-GFP expression in yeast, confirmation, flow cytometry, second cherry pick, single plex | shares compounds with LAP4-GFP MLPCN | S. cerevisiae CIT2-GFP strain, 3 h; DMSO control wells read 100% | 8% of 590 active | AID 2624, 2010 | GFP response vs DMSO, % at 10 µM;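 active means GFP response vs DMSO above about 150%, limit read from the data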;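 further: median green fluorescence per well over all gated yeast cells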
AGP1-GFP pick2: AGP1-GFP expression modulators, hit retest, confirmation, cell-based, flow cytometry, S. cerevisiae, cherry pick set 2 | shares compounds with LAP4-GFP MLPCN | S. cerevisiae AGP1-GFP strain, 3 h | percent response vs DMSO, % at 10 µM | 590 tested, under 10 active | AID 2643, 2010;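 active means over 150 percent of DMSO response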;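 further: median GFP channel fluorescence over all cells without mother daughter split; sample median GFP divided by mean DMSO control so 100% equals DMSO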
Yeast autofluor: compound autofluorescence in yeast s288c, dose response, artefact control for yeast TOR pathway GFP screen, s288c strain | 610 tested, under 10 active | S. cerevisiae s288c, 520 nm autofluorescence, flow cytometry, 3 h; stronger effect = higher value; zero means same as solvent-only cells | shares compounds with LAP4-GFP MLPCN | AID 2757, 2010 | fluorescence change (kMESF span) at 33 µM;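 active means fluorescence span over the dose series, or activity score, above about 33, limit read from the data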
Yeast autofl DR: autofluorescence of compounds in yeast s288c, dose response, artefact control for yeast TOR pathway GFP screen, primary hits, KU SAR, s288c parental. S. cerevisiae s288c parental, compound autofluorescence, flow cytometry, 3 h. AID 488829, 2010. 110 tested, under 10 active. shares compounds with LAP4-GFP MLPCN. fluorescence change (span) at 33 µM;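 active means fluorescence change span, or the activity score built from it, above 25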
TORC1 bypass: wild-type yeast growth inhibition sparing TORC1 bypass cells, mechanism study for yeast TOR pathway GFP screen, BY4741 wild type, TORC1 bypass strain; S. cerevisiae BY4741 spot growth rating, 48-72 h; stronger effect = lower value; shares compounds with LAP4-GFP MLPCN; 120 tested, under 10 active; growth rating (0-3) at 30 µM;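 active means growth rating at most 1 for wild type yeast while the TORC1 bypass strain still grows fully, rated 3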
The depositor's hits bear a star; i = inactive; ? = inconclusive; . = not tested or not shown.

SMILES | CIT2 TOR yeast | LAP4-GFP MLPCN | T cell modulator | MEP2 TOR yeast | RPL19A TOR yeast | AGP1-GFP MLPCN | LAP4 cherry2 | MEP2 cherry2 | RPL19A-GFP pick2 | CIT2 GFP CP2 | AGP1-GFP pick2 | others
Cc1cc(NC(=O)Cn2nc(C(=O)O)c3ccccc3c2=O)c([N+](=O)[O-])cc1C | 106.0 | 96.7 | 305.7 | 104.3 | 101.1 | 100.2 | . | . | . | . | .
CCOc1ncccc1C(=O)OCC(=O)Nc1cc(C(C)(C)C)ccc1OC | 95.0 | 95.6 | 163.9 | 96.5 | 96.3 | 103.0 | . | . | . | . | .
CCC1(c2ccccc2)ON(c2c(Br)cccc2Br)C1=O (configuration not stated) | 81.6 | 130.7 | 472.5 | 85.5 | 80.0 | 60.2 | 124.0 | 118.1 | 99.8 | 113.1 | 94.3 | Yeast autofluor=0.5
O=c1c2ccccc2nc(/C=C/c2ccc([N+](=O)[O-])o2)n1CCCO | 178.9* | 193.4* | 280.4 | 229.8* | 104.5 | 80.5 | 300.0* | 352.8* | 143.3 | 274.8* | 123.9
Cc1ccc(NC(=O)c2cccc(S(=O)(=O)N3CCN(c4ccc(F)cc4)CC3)c2)nc1 | 95.0 | 91.7 | i | 89.8 | 99.6 | 97.8 | . | . | . | . | .
CNc1nc(N)c([N+](=O)[O-])c(NCc2ccco2)n1 | . | . | . | . | . | . | . | . | . | . | . | Yeast autofl DR=0;TORC1 bypass=3
O=C(Nc1cccc(-c2ccc(N3CCCCC3)nn2)c1)c1ccc(Br)o1 | 96.6 | 104.1 | 319.1 | 95.9 | 102.1 | 110.2 | . | . | . | . | .
CCCc1cc(=O)oc2cc(C)cc(OCC(=O)NC3CC3)c12 | 105.6 | 89.9 | 301.2 | 142.3 | 51.3 | 16.2 | 98.2 | 99.6 | 98.9 | 104.3 | 98.5 | Yeast autofluor=0.1
O=C(CSc1n[nH]c(-c2ccccn2)n1)Nc1ccccc1 | 108.1 | 69.4 | 339.2 | 80.7 | 94.4 | 92.3 | . | . | . | . | .
CC(C)(C)c1nnc(N/N=C/c2cc(Br)ccc2O)n(N)c1=O | 94.8 | 185.3* | 487.1 | 102.9 | 87.6 | 98.8 | 215.4* | 139.7 | 98.2 | 114.0 | 105.3 | Yeast autofluor=1.3
CC12CCC(=O)C=C1CCC1C2C(=O)CC2(C)C1CC[C@]2(O)C(=O)CO (some centres not stated) | ? | ? | 95.1 | ? | ? | ? | . | . | . | . | .
